According to ChEMBL document CHEMBL3853331, “Preparation, Antiepileptic Activity, and Cardiovascular Safety of Dihydropyrazoles as Brain-Penetrant T-Type Calcium Channel Blockers” (J Med Chem, 2016):
Values after ≈ are worked out from the molar mass of the structure shown.

Columns and labels:
[1] = target: Voltage-dependent T-type calcium channel subunit alpha-1H (Homo sapiens, UniProt O95180); assay: Inhibition of recombinant T-type calcium channel Cav3.2 (unknown origin) expressed in HEK293 cells assessed as inhibition of CaCl2-induced calcium influx preincubated for 3 mins prior CaCl2 addition by Fluo-4-AM dye-based FLIPR assay; assay type: cell-based
In short: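 HEK293 cells stably expressing Cav3.2, plated overnight at 37°C, loaded 1 h at 37°C with 3 µM Fluo-4-AM in HBSS/Hepes pH 7.4, then washed. Compound in TEAC buffer (100 mM tetraethylammonium chloride, pH 7.2), 3-fold series from 10 µM to 0.05 nM, 3 min before CaCl2 to a final 10 mM. IC50 fitted sigmoidally to the fluorescence AUC against vehicle signal; mean of at least two independent experiments.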

[2] = target: Voltage-dependent L-type calcium channel subunit alpha-1C (Homo sapiens, UniProt Q13936); assay: Inhibition of recombinant […] calcium channel Cav1.2 (unknown origin) expressed in HEK293 cells assessed as inhibition of Kcl-induced calcium influx preincubated for 3 mins prior CaCl2 addition by Fluo-4-AM dye-based FLIPR assay; assay type: cell-based
In short: (§1)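 HEK293 cells stably expressing the channel, seeded overnight and loaded 1 h at 37°C with 3 µM Fluo-4-AM. Compounds given as a 3-fold dilution series from 10 µM to 0.05 nM and incubated 3 min. For T-type channels, dilutions in TEAC buffer and stimulation with 10 mM final CaCl2. For Cav1.2, dilutions in assay buffer and stimulation with 20 mM final KCl. IC50 from area under the fluorescence trace against vehicle; mean of at least two experiments.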

[3] = Aqueous solubility of the compound at pH 4 by UV-HPLC method; assay type: physicochemical
In short: (§2)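 Compound dispensed from a 10 mM DMSO stock and the solvent evaporated. Residue stirred 24 h at room temperature in buffer: citrate (55 mM) pH 4.0 or phosphate (67 mM) pH 7.0. Mixture filtered by centrifugation. Filtrate concentration measured by HPLC-UV against calibration solutions.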

[4] = Aqueous solubility of the compound at pH 7 by UV-HPLC method; assay type: physicochemical; in short: as §2
[5] = target: Voltage-dependent T-type calcium channel subunit alpha-1I (Homo sapiens, UniProt Q9P0X4); assay: Inhibition of T-type calcium channel Cav3.3 (unknown origin) expressed in HEK293 cells assessed as calcium influx by Fluo-4-AM dye-based FLIPR assay; assay type: cell-based; in short: as §1
[6] = target: Voltage-dependent T-type calcium channel subunit alpha-1G (Homo sapiens, UniProt O43497); assay: Inhibition of T-type calcium channel Cav3.1 (unknown origin) expressed in HEK293 cells assessed as calcium influx by Fluo-4-AM dye-based FLIPR assay; assay type: cell-based; in short: as §1
MDR1 [7] = assay: Apparent permeability across apical to basolateral side in MDCK cells expressing MDR1 (unknown origin) at 1 uM; assay type: ADME, cell-based, Canis lupus familiaris; details: dog
In short: (§3)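 MDR1-transfected MDCK cell monolayers. Compound tested at 1 µM. Apparent permeability measured in both directions, apical to basolateral and basolateral to apical. Efflux ratio taken from the two directional permeabilities.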

MDR1 [8] = assay: Apparent permeability across basolateral to apical side in MDCK cells expressing MDR1 (unknown origin) at 1 uM; assay type: ADME, cell-based, Canis lupus familiaris; details: dog; in short: as §3
MDR1 [9] = assay: Efflux ratio of permeability in MDCK cells expressing MDR1 (unknown origin); assay type: ADME, cell-based, Canis lupus familiaris; details: dog; in short: as §3
[10] = target: Voltage-gated inwardly rectifying potassium channel KCNH2 (Homo sapiens, UniProt Q12809); assay: Inhibition of human ERG expressed in CHO cells assessed as potassium tail current measured at -40 mV holding potential after 3 mins by QPatch clamp assay; assay type: cell-based
In short: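 CHO cells stably expressing hERG, automated QPatch recording. 500-ms depolarization to +20 mV from a holding potential of -80 mV. K+ tail current measured at -40 mV. Effect read 3 min after application.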

Sequence of Voltage-dependent T-type calcium channel subunit alpha-1H (O95180 whole entry): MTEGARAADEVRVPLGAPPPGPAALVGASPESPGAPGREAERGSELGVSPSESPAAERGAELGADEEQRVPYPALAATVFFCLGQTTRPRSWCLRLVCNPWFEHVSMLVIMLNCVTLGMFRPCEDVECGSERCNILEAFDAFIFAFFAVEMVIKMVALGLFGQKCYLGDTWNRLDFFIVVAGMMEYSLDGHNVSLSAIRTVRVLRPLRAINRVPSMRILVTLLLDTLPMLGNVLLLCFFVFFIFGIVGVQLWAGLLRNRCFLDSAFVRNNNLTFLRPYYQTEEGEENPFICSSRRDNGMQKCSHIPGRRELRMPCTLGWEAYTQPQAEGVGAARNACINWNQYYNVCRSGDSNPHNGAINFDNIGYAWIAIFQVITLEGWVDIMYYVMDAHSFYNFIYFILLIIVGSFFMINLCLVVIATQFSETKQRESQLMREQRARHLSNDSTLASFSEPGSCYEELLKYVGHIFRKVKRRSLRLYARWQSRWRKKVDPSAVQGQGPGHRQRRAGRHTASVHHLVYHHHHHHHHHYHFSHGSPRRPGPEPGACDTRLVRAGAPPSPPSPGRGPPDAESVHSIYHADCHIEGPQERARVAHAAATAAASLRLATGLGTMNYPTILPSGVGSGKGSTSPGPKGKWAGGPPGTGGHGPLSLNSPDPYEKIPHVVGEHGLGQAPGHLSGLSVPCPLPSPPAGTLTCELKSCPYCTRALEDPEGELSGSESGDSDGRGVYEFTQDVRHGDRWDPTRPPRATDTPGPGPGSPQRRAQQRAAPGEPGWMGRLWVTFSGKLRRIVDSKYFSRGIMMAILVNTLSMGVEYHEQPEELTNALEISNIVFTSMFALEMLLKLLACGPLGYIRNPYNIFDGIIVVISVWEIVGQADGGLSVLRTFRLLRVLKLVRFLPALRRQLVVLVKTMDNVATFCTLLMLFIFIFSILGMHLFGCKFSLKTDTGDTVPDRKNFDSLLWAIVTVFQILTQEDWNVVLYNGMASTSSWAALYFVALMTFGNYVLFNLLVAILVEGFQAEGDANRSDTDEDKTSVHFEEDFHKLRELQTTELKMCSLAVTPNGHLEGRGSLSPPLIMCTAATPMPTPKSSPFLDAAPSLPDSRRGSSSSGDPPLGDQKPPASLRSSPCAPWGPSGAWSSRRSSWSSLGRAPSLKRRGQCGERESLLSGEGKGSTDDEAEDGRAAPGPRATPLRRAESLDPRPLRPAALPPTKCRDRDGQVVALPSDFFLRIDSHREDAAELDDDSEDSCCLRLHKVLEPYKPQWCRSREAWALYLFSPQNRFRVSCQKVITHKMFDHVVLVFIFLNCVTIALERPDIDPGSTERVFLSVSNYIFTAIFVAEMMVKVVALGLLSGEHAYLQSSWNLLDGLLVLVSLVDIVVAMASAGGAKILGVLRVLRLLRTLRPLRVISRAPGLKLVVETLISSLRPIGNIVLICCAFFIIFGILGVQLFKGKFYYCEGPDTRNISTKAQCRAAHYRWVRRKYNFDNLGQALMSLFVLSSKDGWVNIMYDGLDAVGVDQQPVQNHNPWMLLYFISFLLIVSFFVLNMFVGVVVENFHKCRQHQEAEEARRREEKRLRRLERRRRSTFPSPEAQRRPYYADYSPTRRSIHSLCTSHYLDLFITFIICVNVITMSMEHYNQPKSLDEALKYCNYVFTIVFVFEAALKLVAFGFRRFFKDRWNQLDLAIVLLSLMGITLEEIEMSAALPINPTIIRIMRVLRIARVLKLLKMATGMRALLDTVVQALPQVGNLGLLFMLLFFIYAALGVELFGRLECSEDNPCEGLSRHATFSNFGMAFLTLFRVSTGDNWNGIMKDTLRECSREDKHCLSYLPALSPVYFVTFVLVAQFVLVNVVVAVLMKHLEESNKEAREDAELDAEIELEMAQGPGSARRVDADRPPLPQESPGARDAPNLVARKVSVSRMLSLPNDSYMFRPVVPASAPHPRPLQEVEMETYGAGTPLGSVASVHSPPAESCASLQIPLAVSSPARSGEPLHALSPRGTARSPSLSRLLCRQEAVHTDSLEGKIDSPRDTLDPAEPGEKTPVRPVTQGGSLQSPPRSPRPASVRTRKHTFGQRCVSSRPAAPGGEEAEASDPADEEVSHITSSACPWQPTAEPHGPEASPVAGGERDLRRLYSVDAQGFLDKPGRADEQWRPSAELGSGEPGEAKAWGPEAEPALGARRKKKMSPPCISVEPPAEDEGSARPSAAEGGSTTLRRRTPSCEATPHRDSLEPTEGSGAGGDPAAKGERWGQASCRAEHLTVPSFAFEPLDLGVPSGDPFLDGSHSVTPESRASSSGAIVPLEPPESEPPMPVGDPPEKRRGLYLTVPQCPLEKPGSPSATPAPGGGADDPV
Sequence of Voltage-dependent L-type calcium channel subunit alpha-1C (Q13936 whole entry): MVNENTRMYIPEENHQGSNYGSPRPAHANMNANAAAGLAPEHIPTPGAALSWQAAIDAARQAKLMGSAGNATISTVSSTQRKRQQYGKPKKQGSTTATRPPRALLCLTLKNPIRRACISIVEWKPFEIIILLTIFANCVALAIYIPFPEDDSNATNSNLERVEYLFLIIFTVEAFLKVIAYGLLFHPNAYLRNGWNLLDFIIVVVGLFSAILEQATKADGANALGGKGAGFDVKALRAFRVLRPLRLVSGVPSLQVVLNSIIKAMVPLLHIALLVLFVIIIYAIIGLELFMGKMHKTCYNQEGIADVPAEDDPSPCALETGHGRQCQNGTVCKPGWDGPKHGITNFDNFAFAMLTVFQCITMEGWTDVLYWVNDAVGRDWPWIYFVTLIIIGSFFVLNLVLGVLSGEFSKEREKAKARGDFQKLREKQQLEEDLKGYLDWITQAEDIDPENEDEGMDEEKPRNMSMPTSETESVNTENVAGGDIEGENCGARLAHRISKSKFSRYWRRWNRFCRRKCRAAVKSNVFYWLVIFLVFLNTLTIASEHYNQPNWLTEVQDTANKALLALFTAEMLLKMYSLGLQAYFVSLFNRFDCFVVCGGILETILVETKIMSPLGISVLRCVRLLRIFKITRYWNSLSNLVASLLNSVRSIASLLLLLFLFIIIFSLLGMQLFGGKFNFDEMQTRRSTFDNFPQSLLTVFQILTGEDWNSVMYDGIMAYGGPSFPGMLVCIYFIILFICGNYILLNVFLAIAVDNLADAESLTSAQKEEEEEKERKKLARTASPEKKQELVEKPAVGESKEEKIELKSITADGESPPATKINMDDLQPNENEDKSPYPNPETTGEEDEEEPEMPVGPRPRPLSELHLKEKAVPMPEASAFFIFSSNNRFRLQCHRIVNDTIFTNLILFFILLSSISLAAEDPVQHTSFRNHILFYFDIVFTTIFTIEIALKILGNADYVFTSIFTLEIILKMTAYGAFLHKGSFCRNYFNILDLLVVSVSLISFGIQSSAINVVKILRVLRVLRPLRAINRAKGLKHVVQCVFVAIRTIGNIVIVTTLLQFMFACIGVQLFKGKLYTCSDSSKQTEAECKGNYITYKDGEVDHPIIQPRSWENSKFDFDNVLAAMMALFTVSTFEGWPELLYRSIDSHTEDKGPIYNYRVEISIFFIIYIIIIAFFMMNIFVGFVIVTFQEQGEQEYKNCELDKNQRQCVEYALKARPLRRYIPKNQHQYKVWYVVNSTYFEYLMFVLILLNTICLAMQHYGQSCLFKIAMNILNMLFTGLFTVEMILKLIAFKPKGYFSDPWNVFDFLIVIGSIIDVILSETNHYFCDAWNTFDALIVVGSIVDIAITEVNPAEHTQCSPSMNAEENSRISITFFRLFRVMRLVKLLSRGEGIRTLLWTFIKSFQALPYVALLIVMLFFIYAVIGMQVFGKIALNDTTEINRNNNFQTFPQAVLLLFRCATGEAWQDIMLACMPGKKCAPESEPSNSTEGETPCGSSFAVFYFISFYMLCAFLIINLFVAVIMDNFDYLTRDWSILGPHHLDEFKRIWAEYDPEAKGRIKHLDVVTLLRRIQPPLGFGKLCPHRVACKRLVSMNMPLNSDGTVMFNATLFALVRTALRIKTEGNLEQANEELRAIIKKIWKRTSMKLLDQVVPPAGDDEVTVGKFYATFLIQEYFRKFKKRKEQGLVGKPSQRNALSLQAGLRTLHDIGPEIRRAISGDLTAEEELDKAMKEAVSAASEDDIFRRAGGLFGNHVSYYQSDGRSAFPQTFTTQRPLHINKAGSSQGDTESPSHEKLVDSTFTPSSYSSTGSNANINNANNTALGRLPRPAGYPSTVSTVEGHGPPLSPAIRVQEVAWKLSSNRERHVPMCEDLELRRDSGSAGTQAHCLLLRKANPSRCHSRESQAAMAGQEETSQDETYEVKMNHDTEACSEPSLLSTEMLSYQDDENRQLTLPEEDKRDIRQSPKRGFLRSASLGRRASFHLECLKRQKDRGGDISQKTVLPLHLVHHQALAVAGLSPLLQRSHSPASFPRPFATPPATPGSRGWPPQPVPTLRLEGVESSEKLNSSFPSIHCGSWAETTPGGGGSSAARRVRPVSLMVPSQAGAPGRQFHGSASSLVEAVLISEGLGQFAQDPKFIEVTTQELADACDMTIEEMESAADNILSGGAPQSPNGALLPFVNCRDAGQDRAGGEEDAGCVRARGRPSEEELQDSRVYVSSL

Compound	IC50 [1] [nM]	IC50 [2] [nM]	further results
Cc1ccc(C2(CCN3CCN(C)CC3)CC(c3ccccc3)=NN2C(=O)Nc2ccc(F)cc2)cc1 (stereo not given)	690	3600	solubility [3]: 477 µg/mL (≈ 955 µM); solubility [4]: 158 µg/mL (≈ 316 µM)
O=C(Nc1ccccc1F)N1N=C(c2ccc(Br)cc2)CC1c1ccc(F)cc1 (stereo not given)	> 10000	> 10000	solubility [3]: < 1 µg/mL; solubility [4]: < 1 µg/mL
O=C(Nc1ccc(F)cc1)N1N=C(c2ccncc2)C[C@@H]1c1ccc(F)cc1	320	7800	
O=C(c1ccccc1)N1N=C(c2ccc(Br)cc2)CC1c1ccc(F)cc1 (stereo not given)	5390	> 10000	
COCC1(c2ccc(C)cc2)CC(c2ccccc2)=NN1C(=O)Nc1ccc(F)cc1 (stereo not given)	350	> 10000	
COc1ccc([C@@]2(CCO)CC(c3cccnc3)=NN2C(=O)Nc2ccc(Br)cc2)cc1	> 10000		
CCc1ccc(NC(=O)N2N=C(c3ccc(Br)cc3)CC2c2ccc(F)cc2)cc1 (stereo not given)	613	> 10000	
Cc1ccc(C2(CCO)CC(c3ccncc3)=NN2C(=O)Nc2ccc(F)cc2)cc1 (stereo not given)	330	8600	solubility [3]: 193 µg/mL (≈ 461 µM); solubility [4]: 35 µg/mL (≈ 83.6 µM)
O=C(Nc1ccc(F)cc1)N1N=C(c2ccc(Br)cc2)CC1c1ccc(F)cc1 (stereo not given)	16	> 10000	solubility [3]: < 1 µg/mL
CN(C)CCOc1ccc(C2(CCO)CC(c3ccccc3)=NN2C(=O)Nc2ccc(F)cc2)cc1 (stereo not given)	> 5300	> 10000	
CC1=NN(C(=O)Nc2ccc(F)cc2)C(c2ccc(F)cc2)C1 (stereo not given)	900	> 10000	
CC(C)NC(=O)N1N=C(c2ccc(Br)cc2)CC1c1ccc(F)cc1 (stereo not given)	382	2360	
Cc1ccc(C2(CCN3CCOCC3)CC(c3ccccc3)=NN2C(=O)Nc2ccc(F)cc2)cc1 (stereo not given)	430	5900	solubility [3]: 371 µg/mL (≈ 762 µM); solubility [4]: 1 µg/mL (≈ 2.06 µM)
O=C(Nc1ccc(F)cc1)N1N=C(c2ccccc2)CC1(CCO)c1ccccc1 (stereo not given)	120	1940	
O=C(NC1CCCCC1)N1N=C(c2ccc(Br)cc2)CC1c1ccc(F)cc1 (stereo not given)	316	1340	
CS(=O)(=O)c1ccc(C2(CCO)CC(c3ccccc3)=NN2C(=O)Nc2ccc(F)cc2)cc1 (stereo not given)	420	> 10000	Papp A→B at 1 µM (MDR1 [7]): 0.6 ×10⁻⁶ cm/s; Papp B→A at 1 µM (MDR1 [8]): 62 ×10⁻⁶ cm/s; efflux ratio (MDR1 [9]): 104
O=C(NCCc1ccccc1)N1N=C(c2ccc(Br)cc2)CC1c1ccc(F)cc1 (stereo not given)	420	1880	
O=C(Nc1ccncc1)N1N=C(c2ccccc2)CC1c1ccc(F)cc1 (stereo not given)	202	3090	
Cc1ccc(C2(CCN(C)C)CC(c3ccccc3)=NN2C(=O)Nc2ccc(F)cc2)cc1 (stereo not given)	240	2200	solubility [3]: 42 µg/mL (≈ 94.5 µM); solubility [4]: 30 µg/mL (≈ 67.5 µM)
CC1CC(c2ccccc2)=NN1C(=O)Nc1ccc(F)cc1 (stereo not given)	410	3900	
O=C(Nc1ccccn1)N1N=C(c2ccc(Br)cc2)CC1c1ccc(F)cc1 (stereo not given)	393	2180	
COc1ccc(NC(=O)N2N=C(c3ccc(Br)cc3)CC2c2ccc(F)cc2)cc1 (stereo not given)	447	> 10000	solubility [3]: < 1 µg/mL; solubility [4]: < 1 µg/mL
CS(=O)(=O)c1ccc(C2CC(c3ccncc3)=NN2C(=O)Nc2ccc(F)cc2)cc1 (stereo not given)	410	> 10000	
Fc1ccc(NC(=S)N2N=C(c3ccc(Br)cc3)CC2c2ccc(F)cc2)cc1 (stereo not given)	281	> 10000	
COc1ccc(C2(CCO)CC(c3cccnc3)=NN2C(=O)Nc2ccc(Br)cc2)cc1 (stereo not given)	140	> 10000	

More lines, main results first:

IC50 [1] [nM]	Compound	IC50 [2] [nM]	further results
60	COCCOc1ccc(C2(CCO)CC(c3ccccc3)=NN2C(=O)Nc2ccc(F)cc2)cc1 (stereo not given)	6300	solubility [3]: 8 µg/mL (≈ 16.8 µM); solubility [4]: 8 µg/mL (≈ 16.8 µM)
8.2	CC(C)c1ccc(CC(=O)N[C@H](C)c2ccc(OCC(F)(F)F)cn2)cc1 [SUVECALTAMIDE]		IC50 [5]: 1.5 nM; IC50 [6]: 1.2 nM
70	O=C(Nc1ccc(F)cc1)N1N=C(c2ccccc2)CC1(CO)c1ccc(F)cc1 (stereo not given)	2650	solubility [4]: 2 µg/mL (≈ 4.91 µM)
21	O=C(Nc1ccc(F)cc1)N1N=C(c2ccncc2)C[C@H]1c1ccc(F)cc1	5400	
110	O=C(Nc1ccc(F)cc1)N1N=C(c2cc[n+]([O-])cc2)CC1c1ccc(F)cc1 (stereo not given)	> 10000	
55	COc1ccc(C2=NN(C(=O)Nc3ccc(Cl)cc3)[C@](CCO)(c3cccnc3)C2)cc1	5700	solubility [3]: 27 µg/mL (≈ 59.9 µM); solubility [4]: 14 µg/mL (≈ 31 µM); Papp A→B at 1 µM (MDR1 [7]): 5.3 ×10⁻⁶ cm/s; Papp B→A at 1 µM (MDR1 [8]): 90 ×10⁻⁶ cm/s; efflux ratio (MDR1 [9]): 17
25	O=C(Nc1ccc(F)cc1)N1N=C(c2ccccc2)CC1c1ccc(F)cc1 (stereo not given)	> 10000	solubility [3]: < 1 µg/mL; solubility [4]: < 1 µg/mL
33	COc1ccc([C@]2(CCO)CC(c3cccnc3)=NN2C(=O)Nc2ccc(Br)cc2)cc1	4800	
73	CC(C)(C)NC(=O)CN1CCC(CNC(=O)c2cc(F)cc(Cl)c2)CC1 [ULIXACALTAMIDE]		IC50 [5]: 86 nM; IC50 [6]: 37 nM
68	O=C(Nc1ccccc1)N1N=C(c2ccc(Br)cc2)CC1c1ccc(F)cc1 (stereo not given)	> 10000	IC50 [10]: > 10000 nM
46	O=C(Nc1cccc(F)c1)N1N=C(c2ccc(Br)cc2)CC1c1ccc(F)cc1 (stereo not given)	> 10000	IC50 [10]: > 10000 nM
40	CS(=O)(=O)c1ccc(C2CC(c3ccccc3)=NN2C(=O)Nc2ccc(F)cc2)cc1 (stereo not given)	> 10000	solubility [3]: < 1 µg/mL; solubility [4]: < 1 µg/mL
